This is a sample that favours compounds with a hit; in the whole collection about 1.4% have one here.
SIAE inh: inhibitors of human sialic acid acetylesterase SIAE. SIAE FP-Rh probe binding, fluorescence polarization. inhibition, % at 9.66 µM. hit rate 0.69% among 370,000. AID 1053197. Q9HAT2;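 active = inhibition above a cutoff: mean of compounds within the control limits plus 3 SD of those, cut at about 17% in these data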;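 note: 0% = plate median of compound wells and 100% = probe without SIAE protein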
mABHD4 FP: ABHD4 (mouse) inhibition, primary FP screen | Q8VD66 | purified mABHD4, FP-Rh probe fluorescence polarization | inhibition, % at 8.92 µM | hit rate 0.54% among 370,000;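 active = inhibition exceeding the mean over every tested compound plus 3 SD, cut at about 30% in these data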;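 note: 0% = plate median of compound wells and 100% = S159A mutant with DMSO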
Target sequence (Q8VD66 whole entry, looked up): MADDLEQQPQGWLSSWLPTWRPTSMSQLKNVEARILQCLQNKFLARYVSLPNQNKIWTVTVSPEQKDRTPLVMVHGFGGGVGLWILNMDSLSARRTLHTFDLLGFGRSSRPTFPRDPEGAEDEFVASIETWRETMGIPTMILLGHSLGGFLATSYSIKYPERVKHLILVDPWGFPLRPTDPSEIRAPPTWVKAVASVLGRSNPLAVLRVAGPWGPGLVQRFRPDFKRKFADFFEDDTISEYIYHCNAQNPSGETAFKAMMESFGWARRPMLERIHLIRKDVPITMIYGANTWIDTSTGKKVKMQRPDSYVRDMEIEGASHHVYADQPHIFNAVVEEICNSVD
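Assay system: mouse ABHD4 enzyme, wild type / Also added: fluorescent activity-based probe FP-Rh / Doses: single nominal dose of 8.92 µM, 0.89% DMSO final / Timing: 45 min compound pre-incubation plus 60 min probe step, 25 °C / Signal: FP readout, ex 525 nm / em 598 nm / Control set: S159A mutant/DMSO as 100%, compound-well median as 0%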
RBBP9 inh: inhibitors of human serine hydrolase RBBP9; AID 1515; inhibition, % at 7.94 µM; recombinant RBBP9, FP-Rh probe fluorescence polarization; hit rate 0.2% among 220,000;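 active = inhibition above the campaign mean of all tested compounds plus 3 SD, cut at about 14% in these data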;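 note: plate controls were DMSO wells with RBBP9 for no effect and wells lacking RBBP9 protein for full effect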
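Controls: DMSO-treated enzyme wells and wells lacking RBBP9 | Material: RBBP9 protein | Technique: Fluorescence polarization | Replication: Single well per compound, no replicates | Buffer or medium: Tris-NaCl-Pluronic buffer, pH 8.0 | Timing: 30 min compound preincubation, 45 min probe labeling, 25 °C | Read-out basis: Percent inhibition from mP, scaled between DMSO and no-protein wells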
HTRA1 inh: blocks human HTRA1 serine peptidase; recombinant HTRA1, FP-rhodamine activity-based probe, fluorescence polarization; inhibition, % at 5.96 µM; hit rate 0.5% among 340,000; in the data active = inhibition above about 36%;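 note: 0% = enzyme with DMSO and 100% = wells lacking enzyme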
SIAE confirm: human SIAE inhibition, confirmation; shares compounds with SIAE inh; hit rate 13% among 2,300; inhibition, % at 9.66 µM; SIAE FP-Rh activity-based probe, fluorescence polarization;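 active = mean inhibition of the replicates above the hit cutoff set in the primary screen, cut at about 17% in these data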;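 note: 0% = SIAE with DMSO and probe and 100% = probe without SIAE; inhibitors lower polarization as more probe stays unbound to SIAE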
* = called active by the depositor; x = not tested or not shown.

SMILES | SIAE inh | mABHD4 FP | RBBP9 inh | HTRA1 inh | SIAE confirm
COCCn1c(N)c(C#N)c2nc3ccccc3nc21 | 19* | 4 | -5 | -2 | 6
COc1cc(NC(=O)CSc2nc3ncnc(N)c3[nH]2)c(C(=O)O)cc1OC | 18* | -5 | x | -3 | 1
c1ccc(OCCNc2nc(NCC3CC3)nc3cc(-c4ccccc4)sc23)cc1 | 22* | 15 | x | x | 21*
Cc1ccc(S(=O)(=O)Cc2ccc(C(=O)NCc3cccs3)o2)cc1 | 69* | -1 | -5 | 5 | -11
COc1ccc(N2C(=O)c3n[nH]c(C)c3C2c2ccccc2)cc1 (configuration not stated) | 4 | 4 | x | x | x
O=C(CN1CCN(Cc2ccccc2)CC1)N/N=C\c1ccccc1[N+](=O)[O-] | 1 | 1 | x | x | x
O=C(Oc1ccc2c3c(c(=O)oc2c1)CCCC3)c1cccs1 | -10 | 1 | -2 | -17 | x
CC12CN3CCN(CC(C3)/C1=N/N=C/c1cccc([N+](=O)[O-])c1)C2 | 17* | -1 | -6 | 3 | 0
C[C@H](CO)N1C[C@H](C)[C@@H](CN(C)S(C)(=O)=O)Oc2ccc(NS(=O)(=O)c3ccccc3)cc2C1=O | 0 | 1 | x | 4 | x
Cc1ccc(S(=O)(=O)N2CCC(C(=O)NCCCN3CCOCC3)CC2)cc1C | 18* | -1 | x | 4 | 3
O=C(NCc1ccccc1)OCCN1C(=O)CCC12CCCCC2 | -3 | -11 | x | x | x
CCCS(=O)(=O)NC(=O)C1(C)CCN(C(=O)c2snnc2C)C1 (configuration not stated) | 2 | 4 | x | x | x
COc1ccc(NC(=O)C2CCCN2S(=O)(=O)c2ccc3c(c2)C(C)(C)C(=O)N3C)cc1 (configuration not stated) | -2 | 3 | x | x | x
C(=C\c1ccccn1)/c1cccnc1 | 2 | 5 | -5 | -1 | x
C=CCN1[C@@H](C)[C@H](c2ccccc2)Oc2cccc(NCCc3ccccc3)c2S1(=O)=O | -2 | -5 | x | x | x
c1ccc(N2CCN(c3nc4ccccc4n4cnnc34)CC2)cc1 | -5 | 1 | -3 | -4 | x
c1ccc(OCc2ccc(CCCN3CCOCC3)cc2)cc1 | 18* | 3 | x | 0 | -1
O=C1c2ccccc2C2Cc3nnccc3CN12 (configuration not stated) | -6 | -4 | x | x | x
CCN(C[C@H]1N[C@@](Cc2ccccc2)(C(=O)OC)[C@H]2C(=O)N(C)C(=O)[C@@H]12)S(=O)(=O)c1ccc(OC)cc1 | 1 | 3 | x | 2 | x
CCC1(c2ccc(F)cc2)NC(=O)N(CC(=O)N(C)C2CCS(=O)(=O)C2)C1=O (configuration not stated) | 21* | -1 | x | 7 | -2
COc1ccc(NC(=S)Nc2nc(CC(=O)Nc3ccccc3OC)cs2)cc1 | 21* | -6 | 1 | -19 | 7
CC(C)C1OC2(C)OC(=N)C1(C#N)C(C#N)(C#N)C2c1ccccc1 (configuration not stated) | 22* | 35* | 4 | 7 | 10
Cc1cc(C(=O)O)ccc1-c1ccc(/C=C2\NC(=O)N(Cc3ccccc3Cl)C2=O)o1 | x | x | 2 | -9 | x
COc1cccc(N2CCN(c3ncnc4c3[nH]c3ccc(F)cc34)CC2C)c1 (configuration not stated) | 19* | 0 | -6 | -18 | -4
S=C(NCCCCN(Cc1ccc(Cl)cc1)c1ccc(Br)cn1)NCCCc1cnc[nH]1 | 24* | 11 | x | x | 28*
SMILES | SIAE inh | mABHD4 FP | RBBP9 inh | HTRA1 inh | SIAE confirm
COC(=O)/C=C/c1ccc2c(c1)OCO2 | -5 | -1 | -2 | 1 | x
O=C(c1ccccc1)c1ccncc1 | 28* | -5 | 2 | 12 | 4
CCOC(=O)[C@]12CCC=C1N(Cc1ccccc1)C(=O)[C@H](CC(=O)NCCC(C)C)C2 | 0 | -2 | x | x | x
Cc1onc(-c2c(F)cccc2Cl)c1C(=O)Nc1cc2cc([N+](=O)[O-])ccc2oc1=O | 0 | -9 | x | x | x
CCCCN1CCN=C1N(C)C | 17* | 0 | x | 4 | 3
COc1ccc(Oc2cn[nH]c2-c2ccc(O)cc2O)cc1 | 19* | -3 | -8 | 6 | 0
Brc1ccc2nc(-c3ccncc3)c(NC3CCCC3)n2c1 | 19* | 0 | 3 | 5 | 2
Cc1ccccc1Cn1c(=N)n(CC(=O)c2ccco2)c2ccccc21 | 22* | 6 | -7 | -5 | 3
Cc1cc(=O)[nH]c(N/N=C/c2c(C)nn(-c3ccccc3)c2C)n1 | 2 | 1 | -9 | 4 | x
CCN(CC)S(=O)(=O)c1cc(Cl)ccc1OC | -2 | -2 | 2 | -4 | x
CCOC(=O)C1=C(O)/C(=C\c2ccc(CNS(=O)(=O)c3ccc(Br)cc3)o2)N=C1C | 18* | 23 | -1 | 18 | 5
